Measurements as given in ChEMBL document CHEMBL1156160, “The introduction of P4 substituted 1-methylcyclohexyl groups into Boceprevir: a change in direction in the search for a second generation HCV NS3 protease inhibitor” (Bioorg Med Chem Lett, 2010).

What was measured:
[1] = Inhibition of HCV NS4A tagged recombinant single chain NS3 protease after 15 mins; set-up: species or system Hepacivirus hominis
[2] = Selectivity for HCV NS3 protease over human neutrophil elastase
Method in brief: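 Ratio of inhibitory activity against human neutrophil elastase to that against HCV protease (HNE/HCV), taken as selectivity. HCV activity was from a continuous protease assay using NS4A-tethered single-chain NS3 serine protease, giving Ki* as the equilibrium constant for reversible covalent binding of the electrophilic ketone to the active-site serine. Compounds were tested as P1-epimer diastereomer mixtures.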

[3] = tested on: Hepatitis C virus; test: Antiviral activity against HCV in human hepatoma cells assessed as inhibition of RNA replication by replicon assay; assay type: functional, Hepacivirus hominis

SMILES | Ki [1] | Ratio [2] | EC90 [3]
CCS(=O)(=O)CC1(NC(=O)N[C@H](C(=O)N2C[C@H]3[C@@H]([C@H]2C(=O)NC(CC2CCC2)C(=O)C(N)=O)C3(C)C)C(C)(C)C)CCCCC1 (stereo partly drawn) | 5 nM | 1200 | 90 nM
CC(C)(C)[C@H](NC(=O)NC1(Cc2nccs2)CCCCC1)C(=O)N1C[C@H]2[C@@H]([C@H]1C(=O)NC(CC1CC1)C(=O)C(N)=O)C2(C)C (stereo partly drawn) | 11 nM | 620 | 200 nM
CC(C)(C)[C@H](NC(=O)NC1(Cc2ccc3ccccc3c2)CCCCC1)C(=O)N1C[C@H]2[C@@H]([C@H]1C(=O)NC(CC1CC1)C(=O)C(N)=O)C2(C)C (stereo partly drawn) | 300 nM |  | 
CC1(NC(=O)N[C@H](C(=O)N2C[C@H]3[C@@H]([C@H]2C(=O)NC(CC2CC2)C(=O)C(N)=O)C3(C)C)C(C)(C)C)CCC1 (stereo partly drawn) | 24 nM | 110 | 200 nM
CC(C)(C)[C@H](NC(=O)NC1(CS(C)(=O)=O)CCCCC1)C(=O)N1C[C@H]2[C@@H]([C@H]1C(=O)NC(CC1CCC1)C(=O)C(N)=O)C2(C)C (stereo partly drawn) | 4 nM | 2400 | 500 nM
CC(C)(C)[C@H](NC(=O)NC1(CS(=O)(=O)Cc2ccccc2)CCCCC1)C(=O)N1C[C@H]2[C@@H]([C@H]1C(=O)NC(CC1CC1)C(=O)C(N)=O)C2(C)C (stereo partly drawn) | 5 nM | 90 | 400 nM
CCS(=O)(=O)CC1(NC(=O)N[C@H](C(=O)N2C[C@H]3[C@@H]([C@H]2C(=O)NC(CC2CC2)C(=O)C(N)=O)C3(C)C)C(C)(C)C)CCCCC1 (stereo partly drawn) | 11 nM | 290 | 400 nM
CC(C)(C)[C@H](NC(=O)NC1(Cc2ccc(O)cc2)CCCCC1)C(=O)N1C[C@H]2[C@@H]([C@H]1C(=O)NC(CC1CC1)C(=O)C(N)=O)C2(C)C (stereo partly drawn) | 30 nM | 260 | 400 nM
CC(C)(C)[C@H](NC(=O)NC1(CN)CCCC1)C(=O)N1C[C@H]2[C@@H]([C@H]1C(=O)NC(CC1CC1)C(=O)C(N)=O)C2(C)C (stereo partly drawn) | 140 nM |  | 
C=CCNC(=O)C(=O)C(CCC)NC(=O)[C@@H]1[C@@H]2[C@H](CN1C(=O)[C@@H](NC(=O)NC(C)(C)C)C1CCCCC1)C2(C)C (stereo partly drawn) | 280 nM |  | 
CC1(NC(=O)N[C@H](C(=O)N2C[C@H]3[C@@H]([C@H]2C(=O)NC(CC2CC2)C(=O)C(N)=O)C3(C)C)C(C)(C)C)CCCCC1 (stereo partly drawn) | 16 nM |  | 250 nM
CC(C)(C)[C@H](NC(=O)NC1(CS(=O)(=O)c2cccc(O)c2)CCCCC1)C(=O)N1C[C@H]2[C@@H]([C@H]1C(=O)NC(CC1CC1)C(=O)C(N)=O)C2(C)C (stereo partly drawn) | 6 nM | 200 | 1000 nM
CC1(NC(=O)N[C@H](C(=O)N2C[C@H]3[C@@H]([C@H]2C(=O)NC(CC2CC2)C(=O)C(N)=O)C3(C)C)C(C)(C)C)CCCC1 (stereo partly drawn) | 10 nM |  | 200 nM
CC(C)(C)[C@H](NC(=O)NC1(CS(=O)(=O)C(C)(C)C)CCCCC1)C(=O)N1C[C@H]2[C@@H]([C@H]1C(=O)NC(CC1CC1)C(=O)C(N)=O)C2(C)C (stereo partly drawn) | 12 nM |  | 100 nM
CC(C)(C)[C@H](NC(=O)NC1(Cc2ccccc2)CCCCCC1)C(=O)N1C[C@H]2[C@@H]([C@H]1C(=O)NC(CC1CC1)C(=O)C(N)=O)C2(C)C (stereo partly drawn) | 78 nM | 73 | 700 nM
CC(C)(C)[C@H](NC(=O)NC1(C(=O)c2ccccc2)CCCCC1)C(=O)N1C[C@H]2[C@@H]([C@H]1C(=O)NC(CC1CC1)C(=O)C(N)=O)C2(C)C (stereo partly drawn) | 100 nM | 230 | 2000 nM
CC(C)(C)[C@H](NC(=O)NC1(Cc2ccccc2)CCCC1)C(=O)N1C[C@H]2[C@@H]([C@H]1C(=O)NC(CC1CC1)C(=O)C(N)=O)C2(C)C (stereo partly drawn) | 24 nM | 130 | 300 nM
CC(C)(C)[C@H](NC(=O)NC1(CS(C)(=O)=O)CCCCC1)C(=O)N1C[C@H]2[C@@H]([C@H]1C(=O)NC(CC1CC1)C(=O)C(N)=O)C2(C)C (stereo partly drawn) | 2 nM | 460 | 300 nM
CC(C)(C)[C@H](NC(=O)NC1(c2ccccc2)CCCCC1)C(=O)N1C[C@H]2[C@@H]([C@H]1C(=O)NC(CC1CC1)C(=O)C(N)=O)C2(C)C (stereo partly drawn) | 47 nM | 320 | 400 nM
CC(c1ccccc1)C1(NC(=O)N[C@H](C(=O)N2C[C@H]3[C@@H]([C@H]2C(=O)NC(CC2CC2)C(=O)C(N)=O)C3(C)C)C(C)(C)C)CCCCC1 (stereo partly drawn) | 11 nM | 2600 | 400 nM
CC(C)(C)[C@H](NC(=O)NC1(Cc2ccccn2)CCCCC1)C(=O)N1C[C@H]2[C@@H]([C@H]1C(=O)NC(CC1CC1)C(=O)C(N)=O)C2(C)C (stereo partly drawn) | 7 nM |  | 180 nM

SMILES | Ki [1] | Ratio [2] | EC90 [3]
CC(C)(C)[C@H](NC(=O)NC1(C(O)c2ccccc2)CCCCC1)C(=O)N1C[C@H]2[C@@H]([C@H]1C(=O)NC(CC1CC1)C(=O)C(N)=O)C2(C)C (stereo partly drawn) | 11 nM | 1170 | 400 nM
CC(C)(C)[C@H](NC(=O)NC1(CS(=O)(=O)Cc2ccco2)CCCCC1)C(=O)N1C[C@H]2[C@@H]([C@H]1C(=O)NC(CC1CC1)C(=O)C(N)=O)C2(C)C (stereo partly drawn) | 4 nM | 200 | 500 nM
CC(C)(C)[C@H](NC(=O)NC1(Cc2ccsc2)CCCCC1)C(=O)N1C[C@H]2[C@@H]([C@H]1C(=O)NC(CC1CC1)C(=O)C(N)=O)C2(C)C (stereo partly drawn) | 10 nM |  | 100 nM
CC(C)(C)[C@H](NC(=O)NC1(CS(=O)(=O)c2ccccc2)CCCCC1)C(=O)N1C[C@H]2[C@@H]([C@H]1C(=O)NC(CC1CCC1)C(=O)C(N)=O)C2(C)C (stereo partly drawn) | 9 nM | 1100 | 200 nM
CC(C)(C)[C@H](NC(=O)NC1(CS(=O)(=O)C(C)(C)C)CCCCC1)C(=O)N1C[C@H]2[C@@H]([C@H]1C(=O)NC(CC1CCC1)C(=O)C(N)=O)C2(C)C (stereo partly drawn) | 3 nM |  | 80 nM
CC(C)(C)[C@H](NC(=O)NC1(Cc2cccs2)CCCCC1)C(=O)N1C[C@H]2[C@@H]([C@H]1C(=O)NC(CC1CC1)C(=O)C(N)=O)C2(C)C (stereo partly drawn) | 9 nM | 470 | 200 nM
CC1(NC(=O)N[C@H](C(=O)N2C[C@H]3[C@@H]([C@H]2C(=O)NC(CC2CC2)C(=O)C(N)=O)C3(C)C)C(C)(C)C)CCCCCC1 (stereo partly drawn) | 15 nM | 155 | 250 nM
CC(C)(C)[C@H](NC(=O)NC1(Cc2ccccc2)CCCCC1)C(=O)N1C[C@H]2[C@@H]([C@H]1C(=O)NC(CC1CC1)C(=O)C(N)=O)C2(C)C (stereo partly drawn) | 12 nM | 395 | 85 nM
CC(C)(C)[C@H](NC(=O)NC1(CS(=O)(=O)c2ccccc2)CCCCC1)C(=O)N1C[C@H]2[C@@H]([C@H]1C(=O)NC(CC1CC1)C(=O)C(N)=O)C2(C)C (stereo partly drawn) | 3 nM |  | 100 nM
CC(C)(C)[C@H](NC(=O)NC1(Cc2cccnc2)CCCCC1)C(=O)N1C[C@H]2[C@@H]([C@H]1C(=O)NC(CC1CC1)C(=O)C(N)=O)C2(C)C (stereo partly drawn) | 25 nM | 200 | 400 nM
CCC(c1ccccc1)C1(NC(=O)N[C@H](C(=O)N2C[C@H]3[C@@H]([C@H]2C(=O)NC(CC2CC2)C(=O)C(N)=O)C3(C)C)C(C)(C)C)CCCCC1 (stereo partly drawn) | 20 nM | 1500 | 400 nM
CC(C)(C)[C@H](NC(=O)NC1(CO)CCCC1)C(=O)N1C[C@H]2[C@@H]([C@H]1C(=O)NC(CC1CC1)C(=O)C(N)=O)C2(C)C (stereo partly drawn) | 15 nM |  | > 1000 nM
CC1(NC(=O)N[C@H](C(=O)N2C[C@H]3[C@@H]([C@H]2C(=O)NC(CC2CCC2)C(=O)C(N)=O)C3(C)C)C(C)(C)C)CCCCC1 (stereo partly drawn) | 8 nM | 4100 | 200 nM
CC(C)(C)[C@H](NC(=O)NC1(Cc2ccco2)CCCCC1)C(=O)N1C[C@H]2[C@@H]([C@H]1C(=O)NC(CC1CC1)C(=O)C(N)=O)C2(C)C (stereo partly drawn) | 11 nM |  | 100 nM
CCCC(NC(=O)[C@@H]1[C@@H]2[C@H](CN1C(=O)[C@@H](NC(=O)NC(C)(C)C)C1CCCCC1)C2(C)C)C(=O)C(N)=O (stereo partly drawn) | 100 nM |  | 
CC(C)(C)[C@H](NC(=O)NC1(Cc2cccc3ccccc23)CCCCC1)C(=O)N1C[C@H]2[C@@H]([C@H]1C(=O)NC(CC1CC1)C(=O)C(N)=O)C2(C)C (stereo partly drawn) | 44 nM | 470 | 400 nM
Cc1cc(S(=O)(=O)CC2(NC(=O)N[C@H](C(=O)N3C[C@H]4[C@@H]([C@H]3C(=O)NC(CC3CC3)C(=O)C(N)=O)C4(C)C)C(C)(C)C)CCCCC2)co1 (stereo partly drawn) | 10 nM | 260 | 400 nM
CC(C)(C)[C@H](NC(=O)NC1(Cc2cccc(O)c2)CCCCC1)C(=O)N1C[C@H]2[C@@H]([C@H]1C(=O)NC(CC1CC1)C(=O)C(N)=O)C2(C)C (stereo partly drawn) | 9 nM |  | 70 nM
CC(C)(C)[C@H](NC(=O)NC1(Cc2ccccc2O)CCCCC1)C(=O)N1C[C@H]2[C@@H]([C@H]1C(=O)NC(CC1CC1)C(=O)C(N)=O)C2(C)C (stereo partly drawn) | 19 nM | 440 | 150 nM
CC(C)(C)[C@H](NC(=O)NC1(Cc2ccncc2)CCCCC1)C(=O)N1C[C@H]2[C@@H]([C@H]1C(=O)NC(CC1CC1)C(=O)C(N)=O)C2(C)C (stereo partly drawn) | 39 nM | 250 | 300 nM
CC(C)(C)[C@H](NC(=O)NC1(CS(=O)(=O)c2ccccn2)CCCCC1)C(=O)N1C[C@H]2[C@@H]([C@H]1C(=O)NC(CC1CCC1)C(=O)C(N)=O)C2(C)C (stereo partly drawn) | 10 nM | 1570 | 300 nM
